Source: PubChem BioAssay
A selection: hits, their analogues and other compounds. The true share with any hit is near 2.3%.
TRPC4 block = inhibitors of mouse TRPC4 channel, primary screen, Fluo4 calcium, HEK293 TRPC4beta/mu-opioid cells. Short transient receptor potential channel 4 (Mus musculus), Q9QUQ5. DAMGO-evoked Fluo4 calcium flux; active compounds read low. B-score at 10 µM. 0.39% of 300,000 active. AID 2247, 2010;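 active means B-score over 3 SD under the library average, no early fluorescence shift, positive overall ratio signal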
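Assay system: HEK293 cells with stable TRPC4beta plus mu-opioid receptor expression. Dosing: single dose. Measured by: Fluo4 Ca2+ flux fluorescence. Also added: DAMGO in two steps, submaximal then maximal. Read-out: B score from integrated Fluo4 fluorescence ratio.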
TRPC6 inh = mouse TRPC6 channel inhibitors, primary screen, cell-based, HEK293, membrane potential dye; B-score at 10 µM; 1.1% of 310,000 active; Short transient receptor potential channel 6 (Mus musculus), Q61143; AID 2553, 2010; ACh-evoked depolarization; active compounds read low;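 active means B-score under library mean minus 3 SD, initial fluorescence not abnormally high, positive integrated signal ratio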;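 further: B-score derived from integrated fluorescence ratio over the kinetic read; more negative B-score means stronger inhibition of depolarization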
Target sequence (Q61143 whole entry, looked up): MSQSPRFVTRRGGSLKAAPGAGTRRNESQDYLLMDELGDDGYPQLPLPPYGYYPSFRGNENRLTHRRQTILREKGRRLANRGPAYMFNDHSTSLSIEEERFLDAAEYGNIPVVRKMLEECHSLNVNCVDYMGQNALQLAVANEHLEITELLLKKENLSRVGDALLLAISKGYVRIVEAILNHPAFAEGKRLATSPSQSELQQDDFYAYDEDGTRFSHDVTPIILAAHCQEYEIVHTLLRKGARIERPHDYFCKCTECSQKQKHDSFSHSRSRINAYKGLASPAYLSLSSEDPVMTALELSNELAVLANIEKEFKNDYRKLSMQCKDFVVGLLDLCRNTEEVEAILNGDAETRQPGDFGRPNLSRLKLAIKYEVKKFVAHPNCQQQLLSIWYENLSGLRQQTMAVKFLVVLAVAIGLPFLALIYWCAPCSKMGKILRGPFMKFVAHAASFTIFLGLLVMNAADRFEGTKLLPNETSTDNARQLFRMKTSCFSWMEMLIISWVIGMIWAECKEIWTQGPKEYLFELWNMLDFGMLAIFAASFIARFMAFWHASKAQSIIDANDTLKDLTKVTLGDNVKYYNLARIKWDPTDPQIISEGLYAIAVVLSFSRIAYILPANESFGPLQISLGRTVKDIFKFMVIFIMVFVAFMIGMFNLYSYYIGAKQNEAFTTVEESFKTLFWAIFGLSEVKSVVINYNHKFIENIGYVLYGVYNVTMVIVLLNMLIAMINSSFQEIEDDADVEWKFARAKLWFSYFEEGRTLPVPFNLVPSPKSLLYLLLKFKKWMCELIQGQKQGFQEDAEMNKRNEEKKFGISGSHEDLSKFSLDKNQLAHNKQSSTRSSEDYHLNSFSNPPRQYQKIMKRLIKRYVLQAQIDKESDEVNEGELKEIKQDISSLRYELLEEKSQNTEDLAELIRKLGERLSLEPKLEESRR
TRPC4 agonist = activators of mouse TRPC4 channel, primary screen, Fluo4 calcium, HEK293 TRPC4beta/mu-opioid cells; Fluo4 calcium fluorescence; active compounds read high; B-score at 10 µM; 0.49% of 310,000 active;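 active means B-score above 5 SD of library B-scores, and initial fluorescence ratio not above library mean plus 5 SD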;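 further: positive B-score marks a calcium rise read as TRPC4 activation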
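System: HEK293 cells stably co-expressing mouse TRPC4beta and mu-opioid receptor; Schedule: Fluo4 dye loading 45 min at room temperature, 110 s recording; Detection: Fluo4 fluorescence, kinetic; Evaluation: B-scored integrated calcium fluorescence ratio; Controls: buffer (low) and maximal DAMGO (high).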
TRPC4 PAM = positive allosteric modulators of TRPC4, primary screen, cell-based, mouse TRPC4beta, HEK293 mu-opioid, Fluo-4 calcium | DAMGO EC20, Fluo-4 Ca2+ flux; active compounds read high | B-score at 10 µM | 0.42% of 310,000 active;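 active means B-score of calcium response area above 5 SD of library B-scores, with initial fluorescence ratio within 5 SD of library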
TRPC6 act = mouse TRPC6 channel activators, primary screen, cell-based, HEK293, membrane potential dye; 0.13% of 310,000 active; HEK293-TRPC6 membrane potential dye fluorescence; active compounds read high; AID 2550, 2010; B-score at 10 µM;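 active means B-score of the integrated fluorescence ratio above library mean plus 3 SD, and starting fluorescence ratio within library mean plus 5 SD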;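 further: higher score means more depolarization so channel activation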
TRPC4 sel inh 2 = mouse TRPC4 off-target activity of TRPC6 inhibitors, second screen | AID 2776 | HEK293 TRPC4/MOR, membrane potential dye fluorescence; channel activated by saturating DAMGO dose | inhibition, % at 10 µM | 42% of 920 active | shares compounds with TRPC6 inh;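 active means compounds whose fluorescence signal differed from control wells by over 3 SD, either direction, in both duplicate plates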
TRPC4 spec = mouse TRPC4 modulation by TRPC6 hits, confirmation, selectivity assay for TRPC6 inhibitor project, cell-based, HEK293 TRPC4/mu-opioid, membrane potential dye. shares compounds with TRPC6 inh. AID 2777, 2010. 61% of 920 active. activity change, negative = inhibition, % at 10 µM. membrane potential fluorescence;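 active means rise or fall in signal beyond 3 SD of buffer-only wells in both replicate plates, either sign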;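 further: integrated kinetic ratio of fluorescence range over baseline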
HEK293 MPD ctr 2-1 = nonspecific membrane potential effects, parental HEK293, confirmation, counter-screen for TRPC6 inhibitor project, cell-based, second counter screen; shares compounds with TRPC6 inh; parental HEK293 membrane potential dye fluorescence; maximal acetylcholine challenge after compound addition; signal change vs control, % at 10 µM; 31% of 920 active; AID 2779, 2010;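 active means membrane potential signal moving either way by over 3 SD of the maximum-effect control, in both duplicate plates, meaning non-specific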
HEK293 MPD ctr-1 = membrane potential modulation in parental HEK293, confirmation, counter-screen for TRPC6 inhibitor project, cell-based | shares compounds with TRPC6 inh | parental HEK293 membrane potential dye fluorescence | membrane potential signal change, % at 10 µM | 60% of 920 active;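 active means membrane potential signal shifting up or down by more than 3 SD of buffer-only wells, on both duplicate plates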
HEK293 MPD ctr-2 = parental HEK293 membrane potential modulation, confirmation, counter-screen for TRPC6 modulator project, cell-based | shares compounds with TRPC6 inh | membrane potential dye fluorescence | membrane potential signal change, % at 10 µM | 51% of 2,400 active;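 active means membrane potential signal moves up or down beyond 5 SD from buffer-only wells, on both duplicate plates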
HEK293 MPD ctr 2-2 = second check of TRPC6 modulator effects in parental HEK293 cells | shares compounds with TRPC6 inh | membrane potential dye fluorescence; after compound, maximal acetylcholine stimulation | inhibition, % at 10 µM | 14% of 2,400 active | AID 488926;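 active means membrane potential signal drops by more than 5 SD from the mean control signal, in both duplicate plates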
TRPC4 ctr mod = TRPC4 modulation by TRPC6 hit compounds, confirmation, selectivity assay for TRPC6 modulator project, cell-based, HEK293 TRPC4/mu-opioid, membrane potential dye, mouse; shares compounds with TRPC6 inh; percent change from control (negative = decrease, positive = increase), % at 10 µM; AID 488927, 2010; membrane potential fluorescence; 69% of 2,400 active;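 active means membrane potential signal moved up or down beyond 5 SD of buffer control wells, in both duplicate plates, actives on both sides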
TRPC4/MOR inh 2 = mouse TRPC4 off-target activity of TRPC6 modulators, second screen; shares compounds with TRPC6 inh; 55% of 2,400 active; inhibition, % at 10 µM; HEK293 TRPC4/mu-opioid, membrane potential dye fluorescence; stimulated with maximal-effect DAMGO;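 active means drop in membrane potential signal beyond 5 SD of the control wells in both duplicate plates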;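 further: TRPC4 counter screen for TRPC6 hits run under conditions tuned for TRPC6 not TRPC4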
TRPC6 inh conf = mouse TRPC6 channel inhibitors, confirmation, HEK293 cells, membrane potential dye, duplicate; ACh-evoked depolarization; shares compounds with TRPC6 inh; inhibition, % at 10 µM; 43% of 3,300 active;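 active means fluorescence ratio falls more than 5 SD below the full-stimulation control mean, in both duplicate runs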;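 further: integrated fluorescence ratio of peak minus minimum over baseline after agonist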
TRPC6 act confirm = mouse TRPC6 channel activators, confirmation, HEK293 cells, membrane potential dye, duplicate; activation, % at 10 µM; shares compounds with TRPC6 inh; 11% of 2,800 active; HEK293-TRPC6 membrane potential dye fluorescence, FDSS;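 active means ratio signal rise beyond 5 SD above unstimulated control wells' mean, seen in both duplicate runs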
Numbers stand for hits; 0 = inactive; - = no result shown.

SMILES	TRPC4 block	TRPC6 inh	TRPC4 agonist	TRPC4 PAM	TRPC6 act	HEK293 MPD ctr-2	HEK293 MPD ctr 2-2	TRPC4 ctr mod	TRPC4/MOR inh 2	TRPC6 inh conf	TRPC6 act confirm	others
CCCCC12CN3CCN(CC(C3)/C1=N\NC(=O)Nc1ccccc1)C2	0	0	0	0	0	-	-	-	-	-	-
OCCNc1nc(-c2ccccc2)nc2ccccc12	0	0	0	0	0	-	-	-	-	-	-
COC(=O)c1cc2c(=O)n3ccccc3nc2n(Cc2cccnc2)c1=N	0	-7.8	0	0	0	-	-	-	-	0	0	TRPC4 sel inh 2=75%;TRPC4 spec=-33%;HEK293 MPD ctr 2-1=0;HEK293 MPD ctr-1=-520%
CCOC(=O)C1(CCOc2ccccc2)CCN(CCCn2cccn2)CC1	0	0	0	0	0	-	-	-	-	-	-
Cc1ccn(CC(=O)NC2CCCN(Cc3ccc(CC(C)C)cc3)C2)n1 (stereo unspecified)	0	-5.76	145	0	0	111.5%	0	37.5%	0	0	-
O=C(NCC(=O)N1CCN(C(c2ccccc2)c2ccccc2)CC1)c1ccccc1F	0	0	0	0	0	-	-	-	-	-	-
Cc1cc(CN(C)C(=O)C2CCC(=O)N(CCc3cccc(F)c3)C2)on1 (stereo unspecified)	0	0	0	0	0	-	-	-	-	-	-
Cc1nnc(Nc2ccccn2)c2ccccc12	0	-5.7	0	0	0	-219%	58%	-36%	46%	63%	0
O=[N+]([O-])c1ccc(-c2ccc(/C=N/n3cnnc3)o2)c(Br)c1	0	0	0	0	0	-	-	-	-	-	-
Cc1ccc(-c2nnc(SCC(=O)NNC(=O)COc3ccccc3C)n2C)cc1	0	-6.2	0	0	0	0	0	0	0	0	0
CCN(CC)CCn1c(NCc2nc3ccccc3n2Cc2ccccc2)nc2ccccc21	0	-7.1	0	0	0	-	-	-	-	53.0%	0	TRPC4 sel inh 2=36.5%;TRPC4 spec=18.0%;HEK293 MPD ctr 2-1=275.5%;HEK293 MPD ctr-1=8.3%
